The source made the active and inactive calls. The rule behind the calls is not given here.
Species on record: Bos taurus
Assay: Activity at calf intestinal adenosine deaminase type 1 by spectrophotometric assay
Conditions: not given
For `C[C@H](O)[C@H]1O[C@H](n2cnc3c(N)ncnc32)[C@@H](O)[C@@H]1O`, the Km was “inactive” and the Vmax was “inactive”. In the case of `C[C@@H](O)[C@@H]1O[C@@H](n2cnc3c(N)ncnc32)[C@H](O)[C@H]1O`, the Km is reported as 230 µM and the Vmax is reported as 0.105 µmol/min/mg. For `Nc1ncnc2c1ncn2[C@H]1O[C@@H]([C@H](O)CO)[C@@H](O)[C@@H]1O`, the Km was “inactive” and the Vmax was “inactive”. `C[C@H](O)[C@@H]1O[C@@H](n2cnc3c(N)ncnc32)[C@H](O)[C@@H]1O` showed a Km of 670 µM and a Vmax of 0.326 µmol/min/mg. With `C[C@H](O)[C@H]1O[C@@H](n2cnc3c(N)ncnc32)[C@H](O)[C@H]1O` the Km was 320 µM and the Vmax was 25 µmol/min/mg. In the case of `Nc1ncnc2c1ncn2[C@@H]1O[C@H](CO)[C@@H](O)[C@H]1O`, the Vmax is reported as 220 µmol/min/mg. For `C[C@H](O)[C@@H]1O[C@H](n2cnc3c(N)ncnc32)[C@@H](O)[C@@H]1O`, the Km was “inactive” and the Vmax was “inactive”. With `C[C@@H](O)[C@@H]1O[C@H](n2cnc3c(N)ncnc32)[C@@H](O)[C@@H]1O` the Km was “inactive” and the Vmax was “inactive”. `C[C@H](O)[C@H]1O[C@@H](n2cnc3c(N)ncnc32)[C@H](O)[C@@H]1O` gave a Km of 21 µM and a Vmax of 61 µmol/min/mg. `Nc1ncnc2c1ncn2[C@@H]1O[C@H]([C@@H](O)CO)[C@H](O)[C@H]1O` gave a Km of 260 µM and a Vmax of 0.178 µmol/min/mg. With `C[C@@H](O)[C@H]1O[C@H](n2cnc3c(N)ncnc32)[C@@H](O)[C@@H]1O` the Km was “inactive” and the Vmax was “inactive”. With `C[C@@H](O)[C@H]1O[C@@H](n2cnc3c(N)ncnc32)[C@H](O)[C@@H]1O` the Km was 78 µM and the Vmax was 0.792 µmol/min/mg. For `Nc1ncnc2c1ncn2[C@@H]1O[C@@H]([C@@H](O)CO)[C@@H](O)[C@H]1O`, the Km was 280 µM and the Vmax was 0.092 µmol/min/mg. For `C[C@@H](O)[C@@H]1O[C@@H](n2cnc3c(N)ncnc32)[C@H](O)[C@@H]1O`, the Km was “inactive” and the Vmax was “inactive”.

System: not listed separately
Assay: Inhibition of calf intestinal adenosine deaminase type 1 by spectrophotometric assay
Parameters: species or system Bos taurus
Conditions: not given
In short: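 Commercial calf intestinal adenosine deaminase (type I) was assayed with adenosine as substrate plus the analogue, both in 0.05 M phosphate buffer, pH 7.0, at 25 °C. Mode of inhibition and Ki were derived from the kinetics.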
In the case of `Nc1ncnc2c1ncn2[C@H]1O[C@@H]([C@H](O)CO)[C@@H](O)[C@@H]1O`, the Ki is reported as “Not Active”.

Same assay, conditions: read-out: Ki
With `Nc1ncnc2c1ncn2[C@H]1O[C@H]([C@H](O)CO)[C@H](O)[C@@H]1O` the Ki was 240 µM. In the case of `Nc1ncnc2c1ncn2[C@H]1O[C@H]([C@@H](O)CO)[C@H](O)[C@@H]1O`, the Ki is reported as 120 µM. `Nc1ncnc2c1ncn2[C@@H]1O[C@H]([C@@H](O)CO)[C@H](O)[C@H]1O` gave a Ki of 180 µM. With `Nc1ncnc2c1ncn2[C@@H]1O[C@H]([C@H](O)CO)[C@H](O)[C@@H]1O` the Ki was 670 µM. `Nc1ncnc2c1ncn2[C@@H]1O[C@@H]([C@@H](O)CO)[C@@H](O)[C@H]1O` gave a Ki of 120 µM.

Source: ChEMBL document CHEMBL3244227, “Hexofuranosyladenine nucleosides as substrates and inhibitors of calf intestinal adenosine deaminase” (J Med Chem, 1979)
